ChEMBL document CHEMBL1914430, “Synthesis of some new 1,3,5-trisubstituted pyrazolines bearing benzene sulfonamide as anticancer and anti-inflammatory agents” (Bioorg Med Chem Lett, 2011)

What was measured:
Type in all cases: functional
SK-OV-3 = experiment: Anticancer activity against human SKOV3 cells after 48 hrs; settings: SK-OV-3, 48 h; for CC50: read-out: LC50 (the source's name)
Method in brief: (§1)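 NCI 60-line panel protocol with a 48 h incubation. Per line: GI50 = concentration giving 50% decrease in net cell growth; TGI = total growth inhibition; LC50 = net 50% loss of initial cells. When the level was not reached or was exceeded, the value is given as greater or less than the highest or lowest concentration tested.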

OVCAR-4 = experiment: Anticancer activity against human OVCAR4 cells after 48 hrs; settings: OVCAR-4, 48 h; method in brief: as §1
NCI/ADR-RES = experiment: Anticancer activity against human NCI/ADR-RES cells after 48 hrs; settings: for CC50: read-out: LC50 (the source's name); method in brief: as §1
NCI-H226 = experiment: Anticancer activity against human NCI-H226 cells after 48 hrs; settings: NCI-H226, 48 h; for CC50: read-out: LC50 (the source's name); method in brief: as §1
SK-MEL-28 = experiment: Anticancer activity against human SK-MEL-28 cells after 48 hrs; settings: SK-MEL-28, 48 h; for CC50: read-out: LC50 (the source's name); method in brief: as §1
[1] = Anticancer activity against human Hs 578T cells after 48 hrs; settings: for CC50: read-out: LC50 (the source's name)
Method in brief: (§2)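 NCI Drug Evaluation Branch 60-cell-line screen across leukemia, melanoma, lung, colon, CNS, ovarian, renal, prostate and breast panels. The incubation period is 48 h. Parameters are derived from dose–response data: GI50 is the concentration giving 50% decrease in net growth, TGI is total growth inhibition, and LC50 is net 50% loss of initial cells. Values beyond the tested range are reported as greater or less than the maximum or minimum concentration.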

HCC 2998 = experiment: Anticancer activity against human HCC2998 cells after 48 hrs; settings: HCC 2998, 48 h; method in brief: as §2
DU-145 = experiment: Anticancer activity against human DU145 cells after 48 hrs; settings: DU-145, 48 h; method in brief: as §2
SF-539 = experiment: Anticancer activity against human SF539 cells after 48 hrs; settings: SF-539, 48 h; method in brief: as §1
SR = experiment: Anticancer activity against human SR cells after 48 hrs; method in brief: as §1
NCI-H23 = experiment: Anticancer activity against human NCI-H23 cells after 48 hrs; settings: NCI-H23, 48 h; method in brief: as §1
OVCAR-5 = experiment: Anticancer activity against human OVCAR5 cells after 48 hrs; settings: OVCAR-5, 48 h; method in brief: as §1
OVCAR-3 = experiment: Anticancer activity against human OVCAR3 cells after 48 hrs; settings: OVCAR-3, 48 h; method in brief: as §1
RXF 393 = experiment: Anticancer activity against human RXF393 cells after 48 hrs; settings: RXF 393, 48 h; method in brief: as §1
MDA-MB-435 = experiment: Anticancer activity against human MDA-MB-435 cells after 48 hrs; settings: MDA-MB-435, 48 h; for CC50: read-out: LC50 (the source's name); method in brief: as §2
T47D = experiment: Anticancer activity against human T47D cells after 48 hrs; settings: for CC50: read-out: LC50 (the source's name)
Method in brief: (§3)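 NCI ~60 human tumour cell line panel with a 48 h incubation. GI50 is the concentration giving a 50% fall in net growth, TGI gives total growth inhibition, and LC50 gives a net 50% loss of initial cells. An effect not reached or exceeded is reported as greater or less than the highest or lowest concentration tested.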

SW-620 = experiment: Anticancer activity against human SW620 cells after 48 hrs; settings: SW-620, 48 h; method in brief: as §1
HL-60(TB) = experiment: Anticancer activity against human HL-60(TB) cells after 48 hrs; settings: HL-60, 48 h
Method in brief: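 NCI 60-cell-line panel protocol: cells exposed to compound for 48 h. Initial one-dose screen at 10⁻⁵ M. GI50 = concentration giving 50% decrease in net cell growth. TGI = concentration giving total growth inhibition. LC50 = concentration giving net 50% loss of initial cells at the end of incubation. A value not reached or exceeded is reported as greater or less than the highest or lowest concentration tested.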

SNB-75 = experiment: Anticancer activity against human SNB75 cells after 48 hrs; settings: SNB-75, 48 h; for CC50: read-out: LC50 (the source's name); method in brief: as §1
MDA-MB-468 = experiment: Anticancer activity against human MDA-MB-468 cells after 48 hrs; settings: MDA-MB-468, 48 h; for CC50: read-out: LC50 (the source's name); method in brief: as §2
UACC-62 = experiment: Anticancer activity against human UACC62 cells after 48 hrs; settings: UACC-62, 48 h; method in brief: as §3
NCI-H322M = experiment: Anticancer activity against human NCI-H322M cells after 48 hrs; method in brief: as §1
K562 = experiment: Anticancer activity against human K562 cells after 48 hrs; settings: K562, 48 h; method in brief: as §2
SF-268 = experiment: Anticancer activity against human SF268 cells after 48 hrs; settings: SF-268, 48 h; method in brief: as §1
SNB-19 = experiment: Anticancer activity against human SNB19 cells after 48 hrs; settings: SNB-19, 48 h; for CC50: read-out: LC50 (the source's name); method in brief: as §1
IGROV-1 = experiment: Anticancer activity against human IGROV1 cells after 48 hrs; settings: IGROV-1, 48 h; method in brief: as §2
Rattus norvegicus = experiment: Antiinflammatory activity in Wistar rat assessed as inhibition of carrageenan-induced hind paw edema at 20 mg/kg, po administered 30 mins before carrageenan challenge measured after 5 hrs by plethysmometer
Method in brief: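 Wistar rats of either sex, 150–175 g, fasted 16 h, n = 6 per group. Compound given orally at 20 mg/kg as a suspension in 1% CMC in water (10 mL/kg); controls got vehicle only. After 30 min, 0.1 mL of 1% carrageenan in saline was injected subplantar into the left hind paw. Paw volume was measured by plethysmometer at 0, 3 and 5 h. Inhibition = (1 − Vt/Vc) × 100, reported as mean ± SEM.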

COc1ccc(C2CC(c3cc(Cl)c(C)cc3O)=NN2c2ccc(S(N)(=O)=O)cc2)cc1OC (centres undefined)
GI50 (SK-OV-3): 4.51 µM
TGI (SK-OV-3): 38.3 µM
CC50 (SK-OV-3): > 100 µM
GI50 (OVCAR-4): 4.18 µM
LC50 (OVCAR-4): > 100 µM
GI50 (NCI/ADR-RES): 3.39 µM
TGI (NCI/ADR-RES): 14.1 µM
CC50 (NCI/ADR-RES): > 100 µM
GI50 (NCI-H226): 5.62 µM
TGI (NCI-H226): 23.1 µM
CC50 (NCI-H226): 86.4 µM
GI50 (SK-MEL-28): 4.29 µM
TGI (SK-MEL-28): 17.7 µM
CC50 (SK-MEL-28): 62.7 µM
GI50 [1]: 3.29 µM
TGI [1]: 34.3 µM
CC50 [1]: > 100 µM
GI50 (HCC 2998): 2.72 µM
LC50 (net 50% loss of initial cells) (HCC 2998): 27.4 µM
TGI (HCC 2998): 7.25 µM
GI50 (DU-145): 4.49 µM
LC50 (concentration causing net 50% loss of initial cells) (DU-145): > 100 µM
TGI (DU-145): 21.7 µM
GI50 (SF-539): 2.1 µM
LC50 (concentration causing net 50% loss of initial cells) (SF-539): 12 µM
TGI (SF-539): 4.75 µM
GI50 (SR): 2.82 µM
LC50 (concentration killing 50% of initial cells) (SR): > 100 µM
GI50 (NCI-H23): 3.11 µM
LC50 (concentration killing 50% of initial cells) (NCI-H23): > 100 µM
TGI (NCI-H23): 13.6 µM
GI50 (OVCAR-5): 2.25 µM
LC50 (OVCAR-5): 27.8 µM
TGI (OVCAR-5): 6.36 µM
GI50 (OVCAR-3): 3.37 µM
LC50 (concentration giving 50% net loss of initial cells) (OVCAR-3): 77.5 µM
TGI (OVCAR-3): 9.8 µM
GI50 (RXF 393): 2.88 µM
LC50 (RXF 393): 31.4 µM
TGI (RXF 393): 7.52 µM
GI50 (MDA-MB-435): 3.97 µM
TGI (MDA-MB-435): 24 µM
CC50 (MDA-MB-435): > 100 µM
GI50 (T47D): 3.1 µM
TGI (T47D): 13.3 µM
CC50 (T47D): > 100 µM
GI50 (SW-620): 4.08 µM
TGI (SW-620): 26.6 µM
CC50 (SW-620; read-out: LC50 (the source's name)): > 100 µM
GI50 (HL-60(TB)): 3.42 µM
LC50 (HL-60(TB)): > 100 µM
TGI (HL-60(TB)): 100 µM
GI50 (SNB-75): 2.7 µM
TGI (SNB-75): 97.2 µM
CC50 (SNB-75): > 100 µM
GI50 (MDA-MB-468): 2.58 µM
TGI (MDA-MB-468): 9.51 µM
CC50 (MDA-MB-468): > 100 µM
GI50 (UACC-62): 3.13 µM
LC50 (UACC-62): 43.3 µM
TGI (UACC-62): 12.9 µM
GI50 (NCI-H322M): 4.45 µM
LC50 (net 50% loss of initial cells) (NCI-H322M): > 100 µM
TGI (NCI-H322M): 39.7 µM
GI50 (K562): 3.18 µM
LC50 (concentration killing 50% of initial cells) (K562): > 100 µM
GI50 (SF-268): 4.74 µM
LC50 (concentration killing 50% of initial cells) (SF-268): > 100 µM
GI50 (SNB-19): 5.53 µM
TGI (SNB-19): 89.3 µM
CC50 (SNB-19): > 100 µM
GI50 (IGROV-1): 2.34 µM
LC50 (net 50% loss of initial cells) (IGROV-1): 28.8 µM
TGI (IGROV-1): 5.46 µM
inhibition in vivo at 20 mg/kg (Rattus norvegicus): 68.3%

Cc1cc(O)c(C2=NN(c3ccc(S(N)(=O)=O)cc3)C(c3ccccc3Cl)C2)cc1Cl (centres undefined)
GI50 (SK-OV-3): 3.63 µM
TGI (SK-OV-3): 10.4 µM
CC50 (SK-OV-3): 32.3 µM
GI50 (OVCAR-4): 2.73 µM
LC50 (OVCAR-4): 40 µM
TGI (OVCAR-4): 8.48 µM
GI50 (NCI/ADR-RES): 2.7 µM
TGI (NCI/ADR-RES): 6.85 µM
CC50 (NCI/ADR-RES): 38.8 µM
GI50 (NCI-H226): 3.03 µM
TGI (NCI-H226): 9.44 µM
CC50 (NCI-H226): > 100 µM
GI50 (SK-MEL-28): 3.39 µM
TGI (SK-MEL-28): 12.3 µM
CC50 (SK-MEL-28): 52.9 µM
GI50 [1]: 3.28 µM
CC50 [1]: > 100 µM
GI50 (HCC 2998): 2.1 µM
LC50 (net 50% loss of initial cells) (HCC 2998): 7.3 µM
TGI (HCC 2998): 3.91 µM
GI50 (DU-145): 2.01 µM
LC50 (concentration causing net 50% loss of initial cells) (DU-145): 7.35 µM
TGI (DU-145): 3.85 µM
GI50 (SF-539): 1.79 µM
LC50 (concentration causing net 50% loss of initial cells) (SF-539): 5.9 µM
TGI (SF-539): 3.25 µM
GI50 (SR): 2.97 µM
LC50 (concentration killing 50% of initial cells) (SR): > 100 µM
GI50 (NCI-H23): 1.79 µM
LC50 (concentration killing 50% of initial cells) (NCI-H23): 7.13 µM
TGI (NCI-H23): 3.58 µM
GI50 (OVCAR-5): 1.74 µM
LC50 (OVCAR-5): 6.23 µM
TGI (OVCAR-5): 3.3 µM
GI50 (OVCAR-3): 1.89 µM
LC50 (concentration giving 50% net loss of initial cells) (OVCAR-3): 6.77 µM
TGI (OVCAR-3): 3.58 µM
GI50 (RXF 393): 3.09 µM
LC50 (RXF 393): > 100 µM
TGI (RXF 393): 8.22 µM
GI50 (MDA-MB-435): 1.85 µM
TGI (MDA-MB-435): 3.92 µM
CC50 (MDA-MB-435): 8.32 µM
GI50 (T47D): 2.81 µM
TGI (T47D): 10.3 µM
CC50 (T47D): 82.3 µM
GI50 (SW-620): 1.97 µM
TGI (SW-620): 4.1 µM
GI50 (HL-60(TB)): 3.44 µM
LC50 (HL-60(TB)): > 100 µM
TGI (HL-60(TB)): 100 µM
GI50 (SNB-75): 2.23 µM
TGI (SNB-75): 8.83 µM
CC50 (SNB-75): 63.6 µM
GI50 (MDA-MB-468): 2.22 µM
TGI (MDA-MB-468): 4.74 µM
CC50 (MDA-MB-468): > 100 µM
GI50 (UACC-62): 3.71 µM
LC50 (UACC-62): 43.4 µM
TGI (UACC-62): 14.4 µM
GI50 (NCI-H322M): 2.19 µM
LC50 (net 50% loss of initial cells) (NCI-H322M): 22 µM
TGI (NCI-H322M): 5.06 µM
GI50 (K562): 3.26 µM
LC50 (concentration killing 50% of initial cells) (K562): > 100 µM
GI50 (SF-268): 1.92 µM
TGI (SF-268): 3.72 µM
GI50 (SNB-19): 3.54 µM
TGI (SNB-19): 16.3 µM
CC50 (SNB-19): 92.3 µM
GI50 (IGROV-1): 2.58 µM
LC50 (net 50% loss of initial cells) (IGROV-1): 47.2 µM
TGI (IGROV-1): 14 µM
inhibition in vivo at 20 mg/kg (Rattus norvegicus): 71.4%
